CHOP inhibitor – CHOP inhibition in unfolded protein response. CHO-K1 CHOP-promoter luciferase, tunicamycin-induced, 15-18 h. inhibition, % at 10 µM. 3.8% of 220,000 active. AID 2732;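 active = compounds that reduced the stress-induced luciferase reporter signal by more than about 70% of percent inhibition, limit read from the data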
UPR XBP1 act – adaptive UPR (XBP1) activation; 0.33% of 330,000 active; activation, % at 20 µM; CHO-XBP1 luciferase reporter, IRE1-XBP1 UPR activation, luminescence; percent of tunicamycin response, DMSO as zero;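 active = versus positive control, 20 µM dose yields 30% or more activation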
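Test system: CHO-XBP1 luciferase reporter cells | Buffer or medium: Serum-containing F12 medium, 10% FBS | Schedule: 6 h compound exposure at 37 °C, 5% CO2 | Detection: Steady-Glo luciferase glow luminescence, 10 min after reagent addition | Read-out basis: Activation, % of tunicamycin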
CHOP UPR activ – activators of apoptotic arm of unfolded protein response (CHOP); CHO-CHOP luciferase reporter, UPR activation, luminescence; percent of tunicamycin response over DMSO baseline; activation, % at 10 µM; 0.34% of 330,000 active;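 active = at 10 µM dose, activation of 40% or more, normalized to positive control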
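Evaluation: % reporter activation, DMSO baseline versus tunicamycin full activation; System: CHO-CHOP luciferase reporter cell line; Input: 500 cells/well; Incubation: 6 h compound treatment, 37 °C; Measured by: Steady-Glo luciferase luminescence; Dosing: one dose, 10 µM in 0.5% DMSO; Buffer or medium: F12 medium, 10% FBS; Benchmarks: positive tunicamycin 10 µg/mL, negative DMSO alone.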
A1 inh – inhibitors of the anti-apoptotic protein A1, read as caspase activation. MEF A1-2A-BIM cells, Caspase-Glo 3/7 luminescence, 3 h; percent of clofoctol response, vehicle zero. caspase activation, % (no concentration beside the values). 0.066% of 330,000 active;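 active = over half of replicate activation scores above 10%, or exactly half above 10 with the replicate mean above 10; inconclusive = replicate mean below 10 yet half the replicates above 10; inactive = over half of replicates below 10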
UPR XBP1 confirm – adaptive UPR (XBP1) activation, confirmed; activation, % at 20 µM; 63% of 1,000 active; CHO-XBP1 IRE1-XBP1 luciferase reporter, luminescence; AID 485299; shares compounds with UPR XBP1 act;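 active = reporter signal at least 30% of the positive control's activation in two or more of four replicate wells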
Large screens that a line does not name were inactive (follow-up assays come after a bar, where shown). This excerpt belongs to a sample that is enriched for hits.

COc1ccc(NC2CCCN(C(=O)c3cn(C)c4ccccc34)C2)cc1 (stereo not given)	none (no result: CHOP inhibitor)
O=C(Nc1ccccc1F)c1cc(S(=O)(=O)N2CCOCC2)ccc1N1CCOCC1	none (no result: CHOP inhibitor, A1 inh)
O=C(O)Cn1c(=O)c2c3c(sc2n(Cc2ccccc2F)c1=O)CCCC3	none (no result: CHOP inhibitor)
CCCCCn1c(CN2CCN(c3cccc(Cl)c3)CC2)nc2c1c(=O)[nH]c(=O)n2C	none
c1ccc(-c2nnc(NC3=NCCC3)o2)cc1	none
CSc1nc(N)nc(SCC(=O)C23CC4CC(CC(C4)C2)C3)c1C#N	none
CN(C)CCCNC(=O)c1ccc(-c2nc(-c3ccc(Cl)cc3)cs2)cc1	UPR XBP1 act 82 | UPR XBP1 confirm 159
CC(=O)Nc1sc(C)c(C)c1C(=O)OCC(=O)Nc1cccc(C)c1	UPR XBP1 act 37 (no result: CHOP inhibitor) | UPR XBP1 confirm inactive
CC(=O)NCCOC(=O)c1nn(Cc2ccccc2)c(=O)c2ccccc12	none (no result: CHOP inhibitor)
COc1ccccc1CC(=O)Nc1ccc(-c2noc(COc3ccc(Cl)c(C)c3)n2)cc1	UPR XBP1 act 31 | UPR XBP1 confirm inactive
CCOC(=O)c1[nH]c2ccc(OCC)cc2c1NC(=O)CN1CCCC(C)C1 (stereo not given)	none
COc1cc(NC(=O)c2cccs2)ccc1NC(=O)c1cc2ccccc2o1	CHOP inhibitor 91, UPR XBP1 act 69, A1 inh inconclusive | UPR XBP1 confirm 37
CCCn1c(Nc2nc3ccccc3n2C)nc2ccccc21	UPR XBP1 act 55 | UPR XBP1 confirm 57
O=C(N/N=C/c1ccco1)C1CC1c1ccccc1 (stereo not given)	none
Cc1cc(C)cc(NC(=O)Cn2c(=O)oc3cc(S(=O)(=O)N4CCC(C)CC4)ccc32)c1	CHOP inhibitor 72, UPR XBP1 act 32 | UPR XBP1 confirm inactive
Cn1nnnc1Sc1ncnc2scc(-c3ccc(Br)cc3)c12	UPR XBP1 act 100 (no result: CHOP inhibitor) | UPR XBP1 confirm 141
CCOc1ccc(NC(=O)COC(=O)CC2CC3CCC2C3)cc1 (stereo not given)	none (no result: CHOP inhibitor)
C/C(=N/NC(=O)c1ccc(C)s1)c1cccc(NC(=O)COc2ccc(Cl)cc2C)c1	UPR XBP1 act 56 | UPR XBP1 confirm 56
CC1=Nc2ccccc2/C1=C\c1sc(Nc2ccc(C)cc2)nc1O	UPR XBP1 act 33 | UPR XBP1 confirm 40
COc1ccccc1NC(=O)Cn1cncc1-c1ccc([N+](=O)[O-])cc1	none
CCOC(=O)c1c(C)oc2ccc(O)c(CN3CCCCC3)c12	none
CCOC(=O)c1c(NC(N)=O)sc(C)c1C	none
O=C(NCc1ccc(F)cc1)C1CCCN1S(=O)(=O)c1ccccc1C(F)(F)F (stereo not given)	none (no result: CHOP inhibitor)
COc1ccc(N2CCN(S(=O)(=O)c3cn(C)cn3)CC2)cc1	none (no result: CHOP inhibitor)
COC(=O)c1ccc2nc(-c3ccc4c(c3)OCO4)cn2c1	none
Cc1cccn2c(=O)c3cc(C(=O)NC4CCCCCC4)sc3nc12	UPR XBP1 act 355 (no result: CHOP inhibitor) | UPR XBP1 confirm 97
COc1ccc(C(=O)OCC(=O)c2c[nH]c3ccccc23)c(OC)c1	none (no result: CHOP inhibitor)
CCCC(C(=O)NC1CCCC1)N(CC1CCCO1)C(=O)CNS(=O)(=O)c1ccc(F)cc1 (stereo not given)	none (no result: CHOP inhibitor)
Cc1ccc(-c2cc(C(F)F)n3ncc(C(=O)N4CCc5ccccc54)c3n2)cc1	UPR XBP1 act 47 | UPR XBP1 confirm 126
COc1ccc(-c2cc(C(F)F)n3ncc(C(=O)N4CCc5ccccc5C4)c3n2)cc1	UPR XBP1 act 38 | UPR XBP1 confirm 73
CCOC(=O)c1c(NC(=O)c2cc(C)on2)c2cc([N+](=O)[O-])ccc2n1C	UPR XBP1 act 84 | UPR XBP1 confirm 49
N#C/C(=C\c1ccc(N2CCOCC2)o1)c1ccccc1	none
CC1/C(=N/O)CC(c2ccccc2)NC1c1ccccc1 (stereo not given)	none
Cc1ccc2c(c1)C(=O)C(=O)N2Cc1ccc(C(F)(F)F)cc1	UPR XBP1 act 51, A1 inh inconclusive (no result: CHOP inhibitor) | UPR XBP1 confirm 46
O=C(Cn1[nH]c(=O)c2ccccc2c1=O)N1CCN(S(=O)(=O)c2ccc(Cl)cc2)CC1	none (no result: CHOP inhibitor)
C=CCn1c(SCC(=O)Nc2sccc2C(N)=O)nc2sc(CC)cc2c1=O	none

Bioassay records from PubChem BioAssay.
